Compound activity (PubChem BioAssay)
ERAP1 HTS inh = ERAP1 (human) enzyme inhibition | Q9NZ08 | recombinant ERAP1, Leu-AMC fluorescence, 60 min | inhibition, % at 10.7 µM | hit rate 0.15% among 340,000 | AID 652197;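 active = mean replicate inhibition of at least 30%, or all replicates individually reaching that 30% level; inactive = mean below 30% and not every replicate reaching it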;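 also: 0% = neutral control wells and 100% = L-leucinethiol positive control wells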
E-selectin induc = induces E-selectin expression in human endothelial cells; P16581; HUVEC E-selectin immunofluorescence imaging; normalized: neutral wells 0, TNF-alpha wells 100; activation, % at 7.58 µM; hit rate 0.37% among 260,000;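 active = mean E-selectin-positive cell signal at least 10% of the positive control, reached in at least 60% of replicates, without over 20% cell loss; inconclusive = no rule given, readout overlaps actives, possibly toxicity-flagged; inactive = the rest, including those meeting only one limit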
Target sequence (P16581 whole entry, looked up): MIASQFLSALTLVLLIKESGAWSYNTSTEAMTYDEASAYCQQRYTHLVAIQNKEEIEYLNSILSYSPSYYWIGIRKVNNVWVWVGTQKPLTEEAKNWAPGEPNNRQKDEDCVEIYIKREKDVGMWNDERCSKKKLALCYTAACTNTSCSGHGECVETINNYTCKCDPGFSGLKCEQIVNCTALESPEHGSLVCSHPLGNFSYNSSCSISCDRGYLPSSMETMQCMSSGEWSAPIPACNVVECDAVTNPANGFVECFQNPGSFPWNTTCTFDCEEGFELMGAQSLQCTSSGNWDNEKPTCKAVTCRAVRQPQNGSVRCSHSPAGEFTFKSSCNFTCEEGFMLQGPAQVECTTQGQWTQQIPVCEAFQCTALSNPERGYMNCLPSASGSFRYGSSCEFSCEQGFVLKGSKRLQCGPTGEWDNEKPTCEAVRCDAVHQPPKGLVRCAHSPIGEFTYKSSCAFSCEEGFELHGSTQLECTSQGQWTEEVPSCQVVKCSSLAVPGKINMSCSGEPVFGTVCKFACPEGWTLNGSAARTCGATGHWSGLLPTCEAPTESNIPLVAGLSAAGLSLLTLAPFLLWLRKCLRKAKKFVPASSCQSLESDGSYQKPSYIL
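Read-out basis: % PE-positive cells; Test system: HUVEC primary endothelial cells; Technique: immunofluorescence imaging; Dosing: single-point compound dose.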
DENV2 CPE rescue = inhibitors of DENV2 cytopathic effect | CPE inhibition, % at 9.99 µM | hit rate 1.7% among 350,000 | DENV2-infected cells, cytopathic effect rescue, plate reader; in the data active = CPE inhibition above about 20%, passing the limit was not always enough; inconclusive = no clear call, values can overlap the other calls; tested in BHK-21 cells;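 also: 0% = median of neutral control wells and 100% = median of positive control wells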
SIRT5 inh = inhibitors of human sirtuin-5 desuccinylase; Purified SirT5, succinyl-peptide AMC, trypsin-coupled fluorescence; AID 652115; Q9NXA8; hit rate 1.1% among 330,000; inhibition, % at 15 µM; in the data active = inhibition above about 15%; inconclusive = no clear call, values can overlap the other calls
PglD inh = inhibitors of Campylobacter jejuni PglD acetyltransferase. purified PglD enzyme, DTNB colorimetric CoA detection. inhibition, % at 12.5 µM. hit rate 0.098% among 360,000; in the data active = inhibition above about 16%, passing the limit was not always enough; inconclusive = no clear call, values can overlap the other calls
An asterisk follows results filed as active; ? = inconclusive; / = not tested or not shown; ! = repeats disagree. Only some compounds are listed: those with a hit (about 2.5% of all), similar ones and a draw of the others.

SMILES | ERAP1 HTS inh | E-selectin induc | DENV2 CPE rescue | SIRT5 inh | PglD inh
Clc1cccc(C2=NOC(c3nnc(-c4ccccc4)o3)C2)c1 (stereo unspecified) | 2.1 | 0.1 | 34.6* | / | -2.8
Cc1cccc(NS(=O)(=O)c2csc(C(N)=O)c2)c1 | -0.2 | 0.1 | 6.8 | -1.1 | 8.8
COc1ccc(CNC(=O)C(c2ccco2)N(C(=O)Cc2cccs2)c2cccnc2)cc1 (stereo unspecified) | 0.9 | / | 6.7 | 34.7* | /
C[C@@H]1CN([C@H](C)CO)S(=O)(=O)c2ccc(C#Cc3ccc(F)cc3)cc2O[C@@H]1CN(C)C(=O)NC1CCCCC1 | 1.0 | -4.2 | 8.3 | 18.7* | 2.4
CC(C)CC#Cc1ccc2c(c1)O[C@@H](CN(C)Cc1ccccc1F)[C@H](C)CN([C@H](C)CO)S2(=O)=O | -0.3 | 1.5 | -3.7 | 22.0* | -3.1
Cc1cccc(C)c1NC(=O)CCCN1C(=O)C(c2ccccc2)Oc2cccnc21 (stereo unspecified) | 2.0 | / | ? | -1.6 | -3.0
Cc1ccc(S(=O)(=O)N(C)CC(=O)NCCCn2ccnc2)cc1 | -0.4 | / | 9.5 | -2.3 | 6.5
COc1ccc(S(=O)(=O)Nc2ccc3c(c2)C(=O)N([C@@H](C)CO)C[C@H](C)[C@@H](CN(C)S(=O)(=O)c2ccccc2)OCCCC[C@H](C)O3)cc1 | 2.2 | -0.1 | -7.9 | 14.3 | /
COc1ccc(NC(=O)Nc2ccc3c(c2)C(=O)N([C@H](C)CO)C[C@H](C)[C@@H](CN(C)C(=O)Cc2ccccc2)OCCCC[C@H](C)O3)cc1 | 4.0 | 0.1 | 58.1* | 4.9 | 1.3
O=C1C=C(O)c2cccc(O)c2C1=O | 9.8 | / | 43.6* | / | 3.1
C[C@@H]1CN([C@H](C)CO)C(=O)c2cc(Br)cnc2O[C@@H]1CN(C)C(=O)Nc1cccc(F)c1 | 0.5 | 0.0 | 6.7 | -9.9 | 5.9
O=C(Nc1ccc2oc(=O)ccc2c1)c1ccc(-c2cccc([N+](=O)[O-])c2)o1 | -2.1 | 0.9 | 27.1* | -3.3 | 0.8
CCC(=O)N1CC2(C1)[C@H](c1ccccc1)[C@H](CO)N2S(=O)(=O)Cc1ccccc1 | 1.3 | 0.0 | -7.2 | -2.6 | /
COC(=O)C1=CN(Cc2ccc(OC)c(OC)c2)C=C(C(=O)OC)C1c1ccc(F)cc1 | -11.4 | / | -2.2 | 17.7* | 5.5
CCC(=O)N1Cc2cc(C(=O)NCC(F)(F)F)nc(-c3cccc(-c4cncnc4)c3)c2[C@@H]1CCO | / | / | 0.9 | -1.8 | /
O=C(CSc1nnnn1C1CC2CCC1C2)Nc1ccnc2ccccc12 (stereo unspecified) | / | / | / | / | -0.7
CCOC(=O)C(=C1Nc2ccccc2N1)n1c(-c2cnccn2)nc2ccccc21 | 1.5 | -0.1 | 57.3* | / | /
CN1C[C@@H]2[C@H](c3ccccc31)[C@H](CO)N2C(=O)c1cccnc1 | 1.8 | 0.4 | 4.9 | 4.1 | -0.4
C[C@@H]1CN([C@H](C)CO)S(=O)(=O)c2ccc(-c3ccc(F)cc3)cc2O[C@@H]1CN(C)CC1CC1 | 3.2 | 91.8* | 13.3 | -1.6 | -0.7
C[C@@H]1CN([C@@H](C)CO)C(=O)c2cc(NS(=O)(=O)c3ccc(F)cc3)ccc2O[C@@H]1CN(C)C(=O)Nc1ccccc1 | -4.2 | -0.2 | 36.2* | -0.2 | -6.3
Cc1cccc(N2CCN(C(=O)COc3ccc4c(C)cc(=O)oc4c3C)CC2)c1C | -6.0 | 0.5 | 1.2 | 19.2* | 3.4
CC(Sc1ccccn1)C(=O)Nc1ccc2c(c1)OCCO2 (stereo unspecified) | -2.6 | / | 26.9* | 0.7 | -1.1
COc1ccccc1NC(=O)N(C)C[C@@H]1Oc2ncc(C#CC(C)C)cc2C(=O)N([C@@H](C)CO)C[C@@H]1C | -0.7 | 0.2 | -0.1 | -1.6 | 0.1
O=C(CCCNC(=O)c1ccc(Cl)cc1)OCc1cccc(Br)c1 | 0.0 | 1.1 | -9.8 | -10.2 | /
C[C@H](CO)N1C[C@H](C)[C@@H](CN(C)C(=O)Cc2ccccc2)OCCCC[C@H](C)Oc2ccc(NS(=O)(=O)c3ccc(F)cc3)cc2C1=O | / | 0.5 | 126.1* | / | 1.3
SMILES | ERAP1 HTS inh | E-selectin induc | DENV2 CPE rescue | SIRT5 inh | PglD inh
O=C(c1ccccc1Cc1ccccc1)N1CCN(S(=O)(=O)c2ccccc2F)CC1 | -2.2 | 0.6 | 9.6 | -0.1 | -0.5
COc1cc(Nc2ccn3nc(-c4ccccc4Cl)cc3n2)cc(OC)c1OC | 4.7 | 0.7 | 30.2* | 6.3 | 2.7
CC(C)c1cn(CC[C@@H]2CC[C@H](NC(=O)C3CCOCC3)[C@@H](CO)O2)nn1 | -0.9 | 0.1 | 71.4* | -3.4 | /
O=C(N1CCOCC1)[C@]1(CCS(=O)(=O)c2ccccc2)N=C(c2ccc(OCCCO)cc2)O[C@@H]1c1ccccc1 | -3.3 | / | 22.8* | -2.9 | 2.4
Cc1ccc(S(=O)(=O)Nc2ccc3c(c2)C(=O)N([C@H](C)CO)C[C@H](C)[C@H](CN(C)C(=O)Nc2ccc4c(c2)OCO4)OCCCC[C@H](C)O3)cc1 | 5.8 | -0.2 | 5.2 | 1.0 | 1.6
COc1ccc(S(=O)(=O)N(C)C[C@@H]2Oc3ccc(NS(=O)(=O)c4ccccc4)cc3C(=O)N([C@H](C)CO)C[C@H]2C)cc1 | / | -0.2 | 132.8* | / | 1.1
CN(C)CCCNc1oc(-c2ccc(Cl)cc2)nc1S(=O)(=O)c1ccccc1 | -9.4 | 0.3 | 38.5* | -1.1 | /
COC(=O)c1ccc(N2C(=O)CC(SCC(=O)Nc3ccc(OC)cc3)C2=O)cc1 (stereo unspecified) | / | 57.9* | 5.4 | 2.1 | /
COc1cccc(C2=CC(=O)C(C(C)(C)C)N2C(C)(C)C)c1 (stereo unspecified) | / | -0.1 | 41.4* | / | 2.3
COc1ccccc1C=NNC(=O)c1ccccc1OCCOc1ccccc1 | -0.2 | 0.6 | 75.2* | -2.6 | 14.0
C[C@H]1CN([C@@H](C)CO)C(=O)c2cc(-c3ccc(C#N)cc3)cnc2O[C@H]1CN(C)CC1CCOCC1 | 1.2 | -0.1 | -6.6 | -9.0 | /
Cc1noc(C)c1NC(=O)Nc1cccc2c1O[C@H](CN(C)Cc1ccccc1)[C@H](C)CN([C@@H](C)CO)C2=O | 2.7 | 0.0 | -3.7 | -9.4 | 0.9
C[C@@H]1CN([C@@H](C)CO)C(=O)c2cc(-c3ccc(F)cc3)cnc2O[C@H]1CN(C)CC1CCCC1 | 0.0 | 1.7 | 53.9* | -2.3 | -1.3
CCCn1nc(C(=O)Nc2nnc(C3CC3)s2)c2ccccc2c1=O | -1.0 | / | 9.8 | -1.0 | 1.7
